Hits are enriched below; roughly 3.9% of the tested compounds scored in any of these assays.
OX1R antag-1 = antagonists of human orexin 1 receptor (OX1R); inhibition, % at 6.6 µM; OX1R-expressing cells, FRET antagonist read-out; 330,000 tested, 1.8% active; AID 485270; in the data active = inhibition mostly above about 38%, no sharp cut-off; inactive = mostly below about 40%;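 note: 0% = agonist challenge alone and 100% = reference antagonist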
Target sequence (O43613 whole entry, looked up): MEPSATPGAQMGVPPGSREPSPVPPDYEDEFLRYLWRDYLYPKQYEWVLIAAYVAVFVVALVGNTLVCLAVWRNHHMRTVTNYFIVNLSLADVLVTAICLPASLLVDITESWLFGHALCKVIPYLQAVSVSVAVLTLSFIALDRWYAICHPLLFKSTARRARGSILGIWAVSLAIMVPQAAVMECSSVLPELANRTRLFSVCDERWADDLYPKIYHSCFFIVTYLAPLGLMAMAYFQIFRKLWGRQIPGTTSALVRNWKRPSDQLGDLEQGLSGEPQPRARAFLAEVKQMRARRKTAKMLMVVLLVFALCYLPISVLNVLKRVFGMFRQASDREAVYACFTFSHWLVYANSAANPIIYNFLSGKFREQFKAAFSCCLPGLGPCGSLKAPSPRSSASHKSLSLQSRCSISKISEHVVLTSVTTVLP
TAAR1 agonist = human TAAR1 agonism. CHO RD-HGA16 TAAR1, Fluo-8 calcium fluorescence; vehicle wells 0%, saturating PEA agonist 100%. AID 624467. activation, % at 3 µM. 360,000 tested, 0.99% active. Q96RJ0;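 active = activation above the mean activation of all test compounds in the run plus 3 SD, cut at about 38% in these data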
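System: CHO RD-HGA16 cells carrying human TAAR1 plus Gα16; Incubation: 17-24 h seeding, 75 min 37 °C dye, 30 min RT; Measured by: Fluo-8 fluorescence, 5 s baseline then 140 s kinetic read; Control set: DMSO and PEA EC100; Replication: single well for each compound.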
TAAR1 antagonist = antagonists of human TAAR1. Q96RJ0. CHO RD-HGA16 TAAR1, Fluo-8 calcium fluorescence, antagonist. inhibition, % at 3 µM. 360,000 tested, 1.5% active. AID 624466;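 active = inhibition above a per-plate cutoff, the mean inhibition of test compounds on that plate plus 3 SD, cut at about 49% in these data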;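 note: 0% = DMSO plus EC80 beta-PEA response and 100% = DMSO alone without agonist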
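System: CHO RD-HGA16 cells bearing hTAAR1. Reagent: EC80 β-phenethylamine stimulus. Schedule: seeding 17-24 h prior, 75-min 37 °C, 30-min RT dye loading. Signal: Fluo-8 intracellular calcium dye fluorescence, real-time kinetic reads. Read-out: % inhibition from peak post-agonist over basal fluorescence ratio. Benchmarks: vehicle wells and EC80 agonist wells. Replicates: n of 1.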
CHO parental Ca = counter-screen: ATP calcium response change in parental CHO cells; parental CHO-K1, ATP-induced calcium, Fluo-8 fluorescence; inhibition, % at 5.6 µM; 330,000 tested, 0.63% active; AID 463079;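 active = inhibition above that plate's mean sample inhibition plus 3 SD, cut at about 26% in these data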;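 note: 0% = ATP-challenged DMSO wells and 100% = DMSO wells without ATP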
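Test system: untransfected parental CHO cell line. Compound: one dose, 5.6 µM nominal. Detection: intracellular calcium via Fluo-8 no-wash fluorescent dye. Measure: % inhibition. Benchmarks: ATP-challenged DMSO wells low, unchallenged DMSO wells high.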
OX1R antag-2 = human HCRTR1 antagonism; O43613; CHO/OX1R cells, Fluo-8 calcium fluorescence, orexin A; inhibition, % at 5 µM; 330,000 tested, 0.43% active; AID 434989;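 active = inhibition above its plate's threshold, mean inhibition of all tested compounds on the plate plus 3 SD, cut at about 37% in these data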;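 note: 0% = orexin A challenge wells and 100% = SB-334867-A antagonist wells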
Starred values were filed as active, the others as inactive; x = not tested or not shown.

SMILES	OX1R antag-1	TAAR1 agonist	TAAR1 antagonist	CHO parental Ca	OX1R antag-2
CC1(C(=O)O)CCN1C(=O)c1ccccc1F (centres undefined)	x	0.2	6.4	x	x
COCCn1c(SCC(=O)Nc2ccc3c(c2)OCCO3)nnc1-c1c[nH]c2ccccc12	49.7*	2.5	6.5	-31.2	5.8
O=C(Nc1ccc(F)cc1)C1CCN(c2ncnc3c2nc2n3CCCCC2)CC1	23.8	-0.5	-44.1	64.6*	-7.8
CC(C)N(Cc1nc(-c2ccc(Cl)cc2)no1)C(=O)C(c1ccccc1)c1ccccc1	15.5	7.2	1.1	4.5	-33.9
Cn1nc(-c2ccc(NCCO)c([N+](=O)[O-])c2)c2ccccc2c1=O	87.3	-1.9	8.3	-15.1	-10.0
O=C(COc1ccc(CNC[C@H]2O[C@@H](n3ccc(=O)[nH]c3=O)[C@H](O)[C@@H]2O)cc1)Nc1ccccn1	x	3.1	0.2	x	x
COc1ccc(N(C)S(=O)(=O)c2cccc(C(=O)Nc3nc4ccccc4[nH]3)c2)cc1	20.2	8.6	54.7*	-0.7	-16.1
CS(=O)(=O)c1ccc(C(=O)OCC(=O)NC23CC4CC(CC(C4)C2)C3)cc1[N+](=O)[O-]	25.8	10.0	21.2	68.2*	42.4*
CN1CCN(c2ncnc3c2ncn3[C@H]2CN(C)C[C@@H](CO)O2)CC1	x	6.8	-35.6	x	x
COc1ccc2sc(-c3ccc(S(C)(=O)=O)cc3)c(C(=O)NCCc3c[nH]c4ccccc34)c2c1	21.8	27.7	58.3*	10.1	33.0
O=C(Nc1ccccc1)c1nc[nH]c1C(=O)NCCCCNC(=O)c1[nH]cnc1C(=O)Nc1ccccc1	6.3	20.6	57.1*	-9.1	0.8
Cc1nn(C)c(C)c1NC(=O)Nc1ccc(Cl)c(Cl)c1	25.6	11.8	-2.3	43.6*	20.1
CN(C)CCn1c2c(c(SCC(=O)N3CCc4ccccc43)nc1=O)CCCC2	6.6	1.7	-24.2	-25.0	-40.3
O=C(Nc1ccc2ccccc2n1)c1ccccc1	1.7	2.2	2.5	-7.5	-8.8
Cc1cc(C(=O)CCC(=O)N(C)CC2COc3ccccc3O2)c(C)s1 (centres undefined)	x	1.6	-13.8	x	x
CC(=O)Nc1ccc(S(=O)(=O)Nc2cccc(S(=O)(=O)N(C)c3ccccc3)c2)cc1	x	1.5	16.7	x	x
O=C(CCC(=O)OCC(=O)c1cccc([N+](=O)[O-])c1)Nc1ccccc1Cl	26.7	0.5	5.8	-2.4	-8.0
COC(=O)C1=C(C)N(Cc2cccc(C(F)(F)F)c2)C(=NCc2ccc(C(F)(F)F)cc2)NC1c1ccc(Cl)cc1 (centres undefined)	x	13.2	31.4	x	x
Cc1ccc(NC(=O)COC(=O)Cn2cnc3ccccc32)c([N+](=O)[O-])c1	74.3*	3.8	-8.2	38.3*	20.2
CCCCCCCCN1C(=O)[C@@H](CC(=O)N2CCCC2)C[C@@]2(C(=O)OC)C1=C[C@H](C(C)(C)C)O[C@@H]2C	x	-2.2	-39.4	x	x
CC(C)N1C(=O)c2ccccc2NC(=O)C1C(=O)NCc1cccc(C(F)(F)F)c1 (centres undefined)	x	1.6	-9.8	x	x
O=C1N/C(=C/c2ccc(N3CCCC3)cc2)C(=O)N1c1ccccc1	22.8	0.2	-6.2	-4.2	-8.7
COc1ccc(C(=O)N2CCC(C)(C(=O)NS(=O)(=O)C3CC3)C2)c(OC)c1 (centres undefined)	x	1.8	-22.6	x	x
O=C1C(Cl)=C(N2CCN(c3ccccc3[N+](=O)[O-])CC2)C(=O)c2ccccc21	54.9*	3.7	10.1	-15.4	-12.3
O=C(CN1C(=O)/C(=C/c2ccccc2)SC1=S)NNC(=O)c1ccccc1O	13.8	9.8	-15.2	0.1	-5.7
SMILES	OX1R antag-1	TAAR1 agonist	TAAR1 antagonist	CHO parental Ca	OX1R antag-2
CCc1cccc(NC(=O)c2snc3c(=O)[nH]cnc23)c1	34.9	3.6	2.1	-2.8	-8.5
Cc1ccc(SCC(=O)OC(C)C(=O)NC2CCCCC2C)c(C)c1 (centres undefined)	3.6	25.4	-20.4	-22.0	-30.3
O=C(CSc1nnc2ccccn12)NC(=O)c1cccc([N+](=O)[O-])c1	43.2*	2.1	0.6	-0.5	-13.2
CC(=O)c1ccc(NC(=O)Nc2ccncc2)cc1	6.2	13.7	10.1	-7.8	-8.5
COCC(=O)NC1CCN(CC(=O)Nc2ccc(OC)cc2[N+](=O)[O-])CC1	41.2*	2.3	-12.9	-1.5	-20.6
O=c1c(O)c(-c2cccs2)oc2ccccc12	24.2	45.4*	27.2	49.0*	18.7
Cc1ccc(Cl)cc1N1CCN(CC(=O)Nc2ccc(CN3CCCCC3)cc2)CC1	13.8	52.3*	-2.9	-11.1	-4.6
CC1=CC(=O)C(C(C)C)=C/C1=N/OS(=O)(=O)c1ccccc1	64.3*	19.9	43.3	71.5*	75.3*
Cc1ccc(C(=O)N2CCC[C@@H]2C(=O)N2CCC[C@@H]2C(=O)NCc2ccccc2)cc1	x	-0.6	-14.3	x	x
CN(c1cccc(F)c1)c1cc2c(c3c1ccn3C)C1CCC2O1 (centres undefined)	x	-1.4	-17.6	x	x
Cc1cccc(OCCCCc2c(C)n[nH]c2C)c1C	22.2	6.2	-3.0	43.5*	11.9
CCOC(=O)CSc1cc(CS(=O)c2ccc(Cl)cc2)nc(-c2ccccc2)n1 (centres undefined)	40.9	11.6	27.2	-24.3	-16.9
N/C(=N\OC(=O)Oc1ccccc1)c1ccc(Br)cc1	14.8	8.6	-8.8	-4.1	-32.5
CCC(=O)OCC(=O)Nc1ccc(OC)cc1[N+](=O)[O-]	49.5*	7.1	-3.7	-4.2	-5.3
NC(=O)c1ccsc1NC(=O)COC(=O)c1ccc([N+](=O)[O-])o1	25.1	11.2	-16.4	-24.5	-11.2
CCc1ccc2oc(-c3cccc(NC(=O)c4cccnc4)c3)nc2c1	25.5	15.4	49.1*	-16.2	-15.8
O=C(CCN1CCN(c2ccccc2)CC1)N/N=C/c1ccc([N+](=O)[O-])o1	71.2*	2.8	0.5	-12.4	-9.0
COC(=O)[C@]12C[C@H](CC(=O)N3CCN(C(=O)c4ccco4)CC3)C(=O)N(CCC3=CCCCC3)C1=C[C@H](COCc1ccccc1)O[C@@H]2C	x	-1.7	-13.2	x	x
O=C(N/N=C/c1ccc2ncccc2c1)c1cccc([N+](=O)[O-])c1	71.9*	-1.7	7.2	-9.8	0.4
Cc1ccccc1CN(C)Cc1cc(=O)oc2c(C)c(C)ccc12	20.2	-0.7	50.9*	5.6	-1.5
C[C@@H]1CN([C@H](C)CO)C(=O)CCCn2cc(nn2)CO[C@H]1CN(C)S(=O)(=O)c1ccc(-c2ccccc2)cc1	x	-0.2	1.1	x	x
Cc1ccc(NC(=O)[C@@H](Cc2ccccc2)NC(=O)[C@H]2O[C@@H](n3ccc(=O)[nH]c3=O)[C@H](O)[C@@H]2O)cc1C	x	0.1	-17.1	x	x
COc1cc(/C=N/NC(=O)c2ccc(C)nc2)cc([N+](=O)[O-])c1O	42.8*	5.8	-7.8	-15.7	-23.9
CN1CCC(N2CCN(C3CN(CCc4ccccc4)S(=O)(=O)C3)CC2)CC1 (centres undefined)	x	7.5	-11.1	x	x
CN(C(=O)C1CCCN(c2ncnc3c2nc2n3CCCCC2)C1)c1cccc(Cl)c1 (centres undefined)	40.3*	2.6	0.4	-20.2	3.7
CN=C1C([N+](=O)[O-])=CC=C2C1=NC1(CCCCC1)N2O	49.6*	-2.4	15.7	-3.9	-7.0
Oc1c(Br)cc(Br)cc1C=Nc1cccc2ncccc12	53.5*	1.1	-3.6	-4.2	-10.7
NC1=NC(=O)/C(=C/c2ccccc2OCC(=O)Nc2ccc(F)cc2)S1	4.2	0.5	7.6	2.2	-14.5
